Read-outs that look alike come from different tables or passages of the source.
Key:
[1] = target: T1, Escherichia coli GUS (EcGUS) (Escherichia coli, UniProt P05804); test: EcGUS inhibition assay; assay type: biochemical; conditions: for percentage inhibition rate of EcGUS: compounds at 100 μM, pNPG as substrate; for inhibition at 100 µM: read-out: percentage inhibition rate of EcGUS
[2] = target: T1, Escherichia coli GUS (EcGUS); test: Inhibition kinetics; assay type: biochemical; conditions: pNPG as substrate; for type of inhibition of EcGUS: Lineweaver-Burk plot
Procedure, shortened: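 Recombinant EcGUS was expressed in E. coli BL21(DE3) carrying pET28a-EcGUS. The enzyme hydrolysed pNPG, and activity was read as para-nitrophenyl released. Test compound stocks were 10 mM in DMSO. pNPG and inhibitor concentrations were varied. Inhibition type came from where the regression lines intercept on Lineweaver-Burk plots, and Ki was then calculated. Runs were in triplicate, repeated twice, reported as mean ± SD.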

[3] = read-out: IC50 against EcGUS, pNPG 250 µM, PBS pH 7.4, 37 °C, 30 min

T1 sequence (P05804 whole entry): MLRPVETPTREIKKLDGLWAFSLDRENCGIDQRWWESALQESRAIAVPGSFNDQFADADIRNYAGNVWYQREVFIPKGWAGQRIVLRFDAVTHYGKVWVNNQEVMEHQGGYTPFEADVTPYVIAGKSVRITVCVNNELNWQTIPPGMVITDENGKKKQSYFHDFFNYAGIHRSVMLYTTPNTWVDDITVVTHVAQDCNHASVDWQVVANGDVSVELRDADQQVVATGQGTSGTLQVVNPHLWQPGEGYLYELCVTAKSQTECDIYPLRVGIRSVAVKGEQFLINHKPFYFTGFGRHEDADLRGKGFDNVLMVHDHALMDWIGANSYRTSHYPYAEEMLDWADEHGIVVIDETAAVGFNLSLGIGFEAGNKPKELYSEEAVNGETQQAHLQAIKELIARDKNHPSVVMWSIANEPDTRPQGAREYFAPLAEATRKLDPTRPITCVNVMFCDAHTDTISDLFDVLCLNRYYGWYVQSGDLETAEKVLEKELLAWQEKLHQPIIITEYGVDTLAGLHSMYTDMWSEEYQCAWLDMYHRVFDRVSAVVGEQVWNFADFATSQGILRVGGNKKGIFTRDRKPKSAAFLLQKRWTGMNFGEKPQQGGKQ

Compound | IC50 [1, 3] [µM] | type of inhibition of EcGUS [2] | percentage inhibition rate of EcGUS [1] [%] | IC50 [1] [µM] | inhibition at 100 µM [1] [%] | Ki ([2]; read-out: Ki (inhibition constant) against EcGUS) [µM]
C[C@@H]1O[C@@H](OC[C@H]2O[C@@H](OCCc3ccc(O)c(O)c3)[C@H](O)[C@@H](OC(=O)/C=C/c3ccc(O)c(O)c3)[C@@H]2O)[C@H](O)[C@H](O)[C@H]1O [isoforsythiaside] | 7.6 | mixed-type | – | – | – | –
O=C(O)[C@@H](O)[C@H]1OC(=O)[C@H](O)[C@H]1O [DSL, D-glucaric acid-1,4-lactone, reference compound] | 67.1 | – | 48.7 ± 1.2 | – | – | –
COc1ccc(CCO[C@@H]2O[C@H](CO[C@@H]3OC[C@H](O)[C@H](O)[C@H]3O)[C@@H](OC(=O)/C=C/c3ccc(O)c(OC)c3)[C@H](O[C@@H]3O[C@@H](C)[C@H](O)[C@@H](O)[C@H]3O)[C@H]2O)cc1O [angoroside C] | > 100 | – | – | – | – | –
acetylacteoside | – | mixed-type | – | – | – | –
COc1ccc(CCO[C@@H]2O[C@H](CO)[C@@H](OC(=O)/C=C/c3ccc(O)c(OC)c3)[C@H](O[C@@H]3O[C@@H](C)[C@H](O)[C@@H](O)[C@H]3O)[C@H]2O)cc1O [martynoside] | 14.3 | mixed-type | – | – | – | –
C[C@@H]1O[C@@H](O[C@@H]2[C@@H](O)[C@H](OCCc3ccc(O)c(O)c3)O[C@H](COC(=O)/C=C/c3ccc(O)c(O)c3)[C@H]2O)[C@H](O)[C@H](O)[C@H]1O [isoacteoside] | – | mixed-type | – | 8.8 | 77 | –
C[C@@H]1O[C@@H](OC[C@H]2O[C@@H](OCCc3ccc(O)c(O)c3)[C@H](OC(=O)/C=C/c3ccc(O)c(O)c3)[C@@H](O)[C@@H]2O)[C@H](O)[C@H](O)[C@H]1O [forsythoside H] | 22.2 | – | – | – | – | –
C[C@@H]1O[C@@H](O[C@@H]2[C@@H](O)[C@H](OCCc3ccc(O)c(O)c3)O[C@H](CO)[C@H]2OC(=O)/C=C/c2ccc(O)c(O)c2)[C@H](O)[C@H](O)[C@H]1O [acteoside] | – | mixed-type | – | 3.2 | 88 ± 2.2 | –
CCOC(=O)/C=C/c1ccc(O)c(O)c1 [CAEE, caffeic acid ethyl ester] | 7 | competitive | 97.1 ± 0.2 | – | – | 2.7

Source: paper PMC7717682 (Journal of Enzyme Inhibition and Medicinal Chemistry, 2020)
